Rows were chosen to be rich in hits. Some 0.74% of all compounds tested hit in one or more screens of this group.
Tn6 DDE FP: DD(E)-Tn6 binding inhibition, primary FP screen | Fibrin DD(E) TRITC-Tn6 fluorescence polarization displacement | P02675 | actives 0.21% (n = 370,000) | inhibition, % at 8.3 µM;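 active = inhibition above a per-campaign cutoff: mean of compounds within control limits plus 3 SD, cut at about 15% in these data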;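 note: 0% = median of all compound wells on the plate and 100% = blocking peptide control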
Target sequence (P02675 whole entry, looked up): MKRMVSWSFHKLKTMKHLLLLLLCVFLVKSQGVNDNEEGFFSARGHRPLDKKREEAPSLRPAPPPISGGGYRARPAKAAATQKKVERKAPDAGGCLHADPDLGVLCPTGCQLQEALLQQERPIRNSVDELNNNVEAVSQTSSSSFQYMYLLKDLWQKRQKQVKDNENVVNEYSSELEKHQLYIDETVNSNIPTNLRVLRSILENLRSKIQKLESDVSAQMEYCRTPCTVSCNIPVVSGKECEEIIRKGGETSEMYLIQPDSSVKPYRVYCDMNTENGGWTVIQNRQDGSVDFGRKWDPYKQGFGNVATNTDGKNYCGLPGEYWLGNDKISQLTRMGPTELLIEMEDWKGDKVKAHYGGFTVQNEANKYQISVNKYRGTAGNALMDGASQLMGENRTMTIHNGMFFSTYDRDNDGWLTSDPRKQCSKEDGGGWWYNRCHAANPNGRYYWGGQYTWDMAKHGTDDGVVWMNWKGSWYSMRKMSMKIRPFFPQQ
ASAP1 inh: ASAP1 ArfGAP inhibition; AID 624377; ASAP1-stimulated ARF1 GTP hydrolysis, GDP FP detection; inhibition, % at 16.5 µM; actives 0.19% (n = 360,000); Q9ULH1; in the data active = inhibition above about 25%;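 note: 0% = vehicle with enzyme and substrate and 100% = no enzyme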
ARFGAP1 inhibitor: inhibits rat ARF GTPase activating protein 1 | Arfgap1-stimulated ARF1 GTP hydrolysis, GDP FP detection | inhibition, % at 16.5 µM | actives 0.26% (n = 360,000);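 active = inhibition above a per-plate limit, mean inhibition of low control wells plus 3 SD, cut at about 25% in these data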;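 note: 0% = DMSO wells with enzyme and 100% = wells lacking Arfgap1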
Target sequence (Q62848 1-136 limits assumed): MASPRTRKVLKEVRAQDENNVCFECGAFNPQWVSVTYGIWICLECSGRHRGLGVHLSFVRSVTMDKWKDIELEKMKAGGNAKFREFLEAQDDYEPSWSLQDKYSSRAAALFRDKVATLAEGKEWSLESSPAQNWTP
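Material: rat Arfgap1 GAP domain (His6, aa 1-136), purified enzyme. Also added: human ARF1(Δ1-17)-GTP substrate. Compound dosing: 16.5 µM single point, 1.26% DMSO. Timing: enzyme reaction 120 min at 25 °C after 20 min preincubation. Signal: GDP detection by fluorescence polarization. Read-out basis: percent inhibition of GAP-stimulated GDP formation, scaled between DMSO and no-Arfgap1 medians.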
DDE Tn7 FP inh: inhibitors of Tn7 peptide binding to human fibrin DD(E). P02675. actives 0.13% (n = 370,000). inhibition, % at 8.3 µM. FP displacement of FITC-Tn7 peptide from fibrin DD(E); 0% = median of compound wells per plate. AID 720508;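 active = inhibition above the mean of compounds falling within the control limits plus 3 SD of them, cut at about 14% in these data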;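 note: 0% = plate median of compound wells and 100% = 10 µM Aha-Tn7 peptide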
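Assay system: Fibrin-DD(E) protein isolated from polymerized human fibrin clots; read-out basis: percent inhibition; medium: Tris/NaCl/CaCl2 buffer, pH 7.8; signal: FP measurement; incubation: 10 min plus 3 h, room temperature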
* hit, by the source's call; / = no result given; + = active, no number.

SMILES	Tn6 DDE FP	ASAP1 inh	ARFGAP1 inhibitor	DDE Tn7 FP inh
O=C(O)c1cc(O)c2c(c1)C(=O)c1cccc(O)c1C2=O	30.2*	-3.3	5.3	3.1
COc1ccc(-c2cn(CCCOCc3ccccc3)nn2)cc1	-2.7	1.9	5.5	-5.5
C=Cc1c(C)c2cc3[nH]c(cc4nc(cc5nc(cc1[nH]2)C(C)=C5CCC(=O)O)C(CCC(=O)O)=C4C)c(C)c3C=C	31.1*	-70.0	-78.0	-0.7
CCc1ccc(NC(=O)C(C)OC(=O)c2cc(=O)[nH]c3ccc(S(=O)(=O)Nc4ccc(F)cc4)cc23)cc1 (stereo unspecified)	-0.9	3.3	2.0	7.9
O=c1c([N+](=O)[O-])c(Cl)c2ccccc2n1Cc1ccccc1	-5.7	/	/	1.2
Cn1cc(/C=C2\SC(=O)NC2=S)c2ccccc21	-1.0	-7.2	-4.6	15.9*
O=c1c2ccccc2nc(-c2ccccc2)n1O	15.8*	-0.1	8.0	10.1
CC(=O)OC12CCCN(C1)/C(=C/c1cccc(N(C)C)c1)C2 (stereo unspecified)	4.0	/	/	-0.6
COc1[nH]c(/N=C/c2ccccc2)c(C#N)c1C#N	38.0*	-1.2	10.6	5.8
Oc1ccc(C[C@H]2CNC(=S)N2CC2CCCN2C[C@H](Cc2ccc(O)cc2)N2C[C@H](Cc3ccc(O)cc3)N(CC3CCCCC3)C2=S)cc1 (stereo partly specified)	25.9*	-4.4	9.6	5.8
COc1ccc(NC(=O)NS(=O)(=O)c2ccc(C)cc2)cn1	11.4	-1.6	1.6	48.0*
NC1=C(Cl)C(=O)c2ccc(S(N)(=O)=O)cc2C1=O	1.8	56.9*	17.3	-7.2
C=CCN(Cc1ccc2c(c1)OCO2)C(C#CC1CC1)C(C)C (stereo unspecified)	-2.5	/	/	-6.6
COC(=O)[C@]12C[C@H](CC(=O)NCCc3ccccc3OC)C(=O)N(Cc3ccco3)C1=C[C@H](C(C)(C)C)O[C@@H]2C	-2.8	/	/	1.0
COc1cc(C=c2c3ccccc3n3c2cc(-c2ccccc2)[n+]3C)cc(OC)c1OC	17.2*	14.1	21.2	3.2
O=S(=O)(NN=Cc1ccc(O)cc1O)c1cc(Cl)c(Cl)cc1Cl	-7.0	8.0	3.5	2.3
Clc1ccc(C2=CC(c3ccco3)n3ncnc3N2)cc1 (stereo unspecified)	-3.0	-5.9	-0.3	15.8*
Cc1ccc(-n2c(SCC(=O)Nc3ccc(OCc4ccccc4)cc3)nnc2-c2cnccn2)cc1	-7.5	/	/	-3.2
CC(C)(C)S(=O)N1Cc2cc(C(=O)NCc3ccc(Oc4ccccc4)cc3)nc(-c3cccc(-c4cc5ccccc5o4)c3)c2[C@H]1CCO (stereo partly specified)	17.3*	19.4	21.3	4.2
CN1CCc2c(sc3c2C(=O)NC(c2ccccn2)N3)C1 (stereo unspecified)	28.5*	-2.0	-13.4	12.1
Cc1cc(NC(=O)c2ccc(C)c([N+](=O)[O-])c2)no1	9.6	-0.3	8.2	2.4
Cn1c(Cc2cccs2)nnc1SCC(=O)Nc1ccc2cn[nH]c2c1	-5.8	/	/	-7.8
CCOC(=O)CC[C@H]1CC[C@]2(CCCN(C(=O)c3ccno3)C2)O1	-2.4	/	/	2.0
N=C(N)c1ccc(N=Nc2c(O)ccc3c2[nH]c2ccccc23)cc1	-15.1	174.8*	+	5.6
CC(=O)NC1CCCCN(Cc2cccc(F)c2)C1=O (stereo unspecified)	-0.5	/	/	-4.1
SMILES	Tn6 DDE FP	ASAP1 inh	ARFGAP1 inhibitor	DDE Tn7 FP inh
COc1ccc(CC(=O)Cc2ccc(OC)c(OC)c2)cc1OC	0.6	-8.3	-5.7	14.1*
COC1=C(Br)C(=O)c2ncccc2C1=O	5.5	47.4*	21.8	-5.8
O=C(CCCl)NC1CCCCN(Cc2ccc(OC(F)(F)F)cc2)C1=O (stereo unspecified)	2.2	/	/	-0.8
O=C(CCl)N1c2ccccc2Oc2ccc3ccccc3c21	38.7*	-8.8	1.9	16.1*
Cc1nc(N2CCN(C(=O)C3CCCCC3)CC2)c2c3c(sc2n1)CCCC3	-7.0	/	/	4.0
COc1ccc(NC(=O)c2cc3c(C)nn(-c4ccccc4)c3s2)cc1	-14.1	/	/	1.2
CCOC(=O)[C@@]12CCCC=C1N(CCc1ccc(Cl)cc1)C(=O)[C@H]2CC(=O)N1CCCC1	2.8	/	/	-0.5
COc1cccc(OC)c1NC(=O)OCCN1CCCC12CCC(c1ccccc1)CC2 (stereo unspecified)	2.2	/	/	-3.8
CCNC(=O)C1(C)CCN(C(=O)c2ccc(OC)cc2OC)C1 (stereo unspecified)	4.5	-2.5	-7.1	0.2
CC(=O)Nc1cccc(/C(C)=N/NS(=O)(=O)c2ccc(C)cc2)c1	-3.5	1.7	14.8	-3.9
CN1CCc2c(sc3c2C(=O)NC(c2ccccc2)N3)C1 (stereo unspecified)	3.1	-8.5	0.2	2.7
Fc1ccc(Nc2nnc(C(F)(F)F)s2)cc1Cl	1.2	7.0	-8.5	-2.8
O=C(Nc1ccc(Cl)c(Cl)c1)Oc1ccc(NC(=O)c2ccco2)cc1	-1.0	-9.3	4.3	18.8*
Cc1ccc(N(C)c2nc(N)nc(N)c2N=O)cc1	57.5*	-13.2	-0.6	-8.2
Cc1cccc(Nc2nc(N)nc(N)c2N=O)c1	-3.9	4.0	-1.1	0.8
Cn1cccc1C(=O)N1CCN(S(=O)(=O)c2ccc(F)cc2)CC1	2.1	/	/	-7.5
O=C(CSc1nc2ccccc2nc1N1CCCCC1)NCc1ccc(Cl)cc1Cl	3.1	/	/	-3.3
O=C(Cn1nc(C(=O)O)c2ccccc2c1=O)Nc1cc(Cl)ccc1-n1cncn1	3.9	3.2	11.7	4.8
COc1cccc(CNC(=O)c2ccc(S(=O)(=O)N3CCOCC3)cc2)c1	-6.2	-1.0	3.9	2.5
Cc1ccnc(NC(=S)N2CC3CN(c4cccc(C(F)(F)F)c4)CC3C2)c1 (stereo unspecified)	-3.6	/	/	-4.6
Nc1ccc2nc(-c3ccc(-c4nc5ccc(N)cc5[nH]4)cc3)[nH]c2c1	-47.2	2.3	24.3	4.9
COC(=O)C1=C(C(=O)OC)[C@@]2([C@@H](Cc3ccc(C)cc3)Nc3ccccc3)C=C[C@@H]1O2	-5.1	/	/	-4.1
Nc1ccc(N2CCN(CCCCN3C(=O)C4CCCN4C3=O)CC2)cc1 (stereo unspecified)	50.4*	3.9	-5.8	1.0
CC(=O)Nc1cc(Cl)c(N=Cc2ccc(O)cc2O)cc1Cl	16.8*	3.3	6.0	-6.1
CC1(C)c2[nH]c3ccccc3c2C[C@@H]2C(=O)N(c3cc(F)ccc3F)C(=O)N21	1.7	27.5*	8.7	-4.9
C[C@H]1[C@H](NC(=O)c2ccc(Cl)c(Cl)c2)CC[C@@]23CCCN2C(=O)CCC[C@@H]13	2.2	/	/	3.3
Cc1cc(NCCCCCCCNc2cc(C)nc3cc([N+](=O)[O-])ccc23)c2ccc([N+](=O)[O-])cc2n1	-17.1	107.6*	+	-15.5
O=C1CCCc2ccccc2N1Cc1ccccc1Cl	-4.9	-11.7	25.1*	2.5
